For data set [1], the system named is K562 cells. The data set can be described thus: LDH leakage assay. The conditions noted are these: 10 μM peptide, 24 h, serum-free medium. In kind it is cell-based, human. Put shortly: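 K562 cells were seeded in 96-well plates for 24 h, then incubated 24 h with peptide in serum-free medium using a kit. Plates were spun at 400g for 5 min. Supernatant was mixed with LDH detection solution and shaken 30 min at room temperature, then read at 490 nm. Untreated wells = no leakage; LDH-releasing reagent = 100% leakage.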
(In general: LDH leaks from cells whose membrane has failed.)

Data set [2] has as its system K562 cells. The data set can be described thus: Cell viability, CCK-8 method. In kind it is cell-based, human. The conditions noted are these: 10 μM peptide, 24 h, CCK8. The method in brief: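 K562 cells (IMDM, 10% FBS, 37 °C, 5% CO2) were seeded at 5×10^3 cells/well in 96-well plates. After 24 h, IMDM containing peptide was added without removing the medium. After 24 h at 37 °C, viability was read by CCK-8.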
On the technique in general: Tetrazolium dyes change colour on reduction, which living cells bring about.

The nature of another data set: Serum stability assay. Type of data set: in vitro ADME. As to conditions: peptide solution (10 mM), 37 °C, supernatant analysed by RP-HPLC.
In a further data set the test system is MCF-7 cells. Kind of data set: Cell viability, CCK-8 method. In kind it is cell-based, human. The conditions noted are these: 10 μM peptide, 24 h, CCK8. The method in brief:
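MCF-7 cells (MEM, 10% FBS, 37 °C, 5% CO2) were seeded at 5×10^3 cells/well in 96-well plates. After 24 h, the medium was removed and replaced with MEM containing peptide. After 24 h at 37 °C, viability was read by CCK-8.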

Data set [3] relates to cancer cells and murine fibroblasts. As to conditions: read-out: antiproliferative activity IC50 values; against cancer cells and murine fibroblasts; cited from earlier work.

pIC50: −log10 of the molar value. Residues, ends and D or L forms follow the SMILES beside them. No end group written: not given here.

Turning to `CCCCCCCCCC(=O)N[C@@H](Cc1ccccc1)C(=O)N[C@H](C(=O)NCC(=O)N[C@H](C(=O)N[C@@H](CC(C)C)C(=O)N[C@H](C(=O)N1CCC[C@H]1C(=O)N[C@@H](CC(C)C)C(=O)N[C@@H](C)C(=O)N[C@@H](CC(C)C)C(=O)NCC(=O)N[C@@H](C)C(=O)N[C@@H](CC(C)C)C(=O)N[C@H](C(=O)N[C@@H](CCCCN)C(=O)N[C@@H](CC(C)C)C(=O)N[C@@H](Cc1ccccc1)C(=O)N[C@@H](CCCCN)C(N)=O)[C@@H](C)O)[C@@H](C)CC)[C@@H](C)O)[C@@H](C)CC` [A-10] (HELM PEPTIDE1{[CCCCCCCCCC(=O)[*:2]].F.I.G.T.L.I.P.L.A.L.G.A.L.T.K.L.F.K.[am]}$$$$V2.0), the “LDH leakage (cell membrane destruction)” value in the data set on K562 cells [1] was “stronger than that of F1”. For the same compound, the “anticancer activity in the preliminary screening, compared with F1, K562 cells” value with K562 cells [2] is on record as “strongest anticancer activity”. Further, the “peptide degraded after incubation in 10% serum for 1 h” value in the data set “Serum stability assay” is given as “hardly degraded”. Moreover, the “anticancer activity in the preliminary screening, compared with F1, MCF-7 cells” value with MCF-7 cells is on record as “strongest anticancer activity”.

A word on the pIC50: it is the IC50 on a negative log10 scale, so that one unit is a factor of ten. For the compound “FIGTLIPLALGALTKLFK-NH2 [F1, Figainin 1, reference compound]”, in the data set with K562 cells [1], the “LDH leakage (cell membrane destruction)” value is “destroyed cell membranes”. Besides, in data set [3], the pIC50 is 4.86 to 4.98.

The record behind these values is article PMC10633881 (ACS Omega, 2023).
